Rows were chosen to be rich in hits. Some 27% of all compounds tested hit in one or more screens of this group.
Rev-RRE block – HIV-1 Rev-RRE binding inhibitors, primary screen, biochemical, FRET, protein-RNA interaction; Rev peptide-RRE RNA binding; inhibition, % at 8 µM; hit rate 0.79% among 97,000; AID 704, 2007;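 active means inhibition above the screen-wide mean plus 3 SD, cut at about 35% in these data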;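 further: 0% = median DMSO wells and 100% = median Neomycin B control wells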
Target sequence (P05866 whole entry, looked up): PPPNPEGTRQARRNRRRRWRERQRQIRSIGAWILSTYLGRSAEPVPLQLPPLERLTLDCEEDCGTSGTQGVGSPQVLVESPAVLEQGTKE
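Test system – labelled RRE RNA duplex and labelled Rev peptide · Reagent – labelled Rev peptide · Doses – one concentration, 8 µM nominal · Incubation – 5 + 15 min at 25 °C · Signal – FRET fluorescence readout · Read-out basis – % inhibition of FRET ratio versus controls · Control set – DMSO wells as 0% and neomycin B wells as 100% inhibition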
CYP2C19 activ – human CYP2C19 activators, primary screen, biochemical, luminescence. Cytochrome P450 2C19 (Homo sapiens), P33261. recombinant CYP2C19, luciferin-H EGE luminescence; hits give high values; 0 = fully inhibited enzyme, 1 = untreated enzyme. activation factor at 5 µM. 96,000 tested, under 10 active. AID 1025, 2008;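 active means activation factor of at least 2 at 5 µM in the primary screen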;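 further: 0 = wells with 2.5 mM tranylcypromine and 1 = vehicle-only wells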
Cav3 T inh – Cav3.2 calcium influx blockers – cell-based, Fluo-4 calcium fluorescence, FDSS, MLSMR library, primary screen. Voltage-dependent T-type calcium channel subunit alpha-1H (Homo sapiens), O95180. Cav3.2-expressing cells; hits give low values. B-score at 10 µM. hit rate 4% among 100,000. AID 449739, 2010;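 active means single-dose well whose peak fluorescence ratio is a statistical outlier from its plate by either plate-standardised score or position-corrected B-score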
CYP2C9 inhib – blockers of cytochrome P450 2C9 activity – biochemical, luminescence, ADME assay, primary screen. P11712. CYP2C9 Supersomes, luciferin-H conversion. hit rate 20% among 96,000. AID 777, 2007. inhibition, % at 5 µM;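 active means blocking of liver enzyme CYP2C9 beyond about 50% at 5 µM, limit read from the data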
Target sequence (P11712 whole entry, looked up): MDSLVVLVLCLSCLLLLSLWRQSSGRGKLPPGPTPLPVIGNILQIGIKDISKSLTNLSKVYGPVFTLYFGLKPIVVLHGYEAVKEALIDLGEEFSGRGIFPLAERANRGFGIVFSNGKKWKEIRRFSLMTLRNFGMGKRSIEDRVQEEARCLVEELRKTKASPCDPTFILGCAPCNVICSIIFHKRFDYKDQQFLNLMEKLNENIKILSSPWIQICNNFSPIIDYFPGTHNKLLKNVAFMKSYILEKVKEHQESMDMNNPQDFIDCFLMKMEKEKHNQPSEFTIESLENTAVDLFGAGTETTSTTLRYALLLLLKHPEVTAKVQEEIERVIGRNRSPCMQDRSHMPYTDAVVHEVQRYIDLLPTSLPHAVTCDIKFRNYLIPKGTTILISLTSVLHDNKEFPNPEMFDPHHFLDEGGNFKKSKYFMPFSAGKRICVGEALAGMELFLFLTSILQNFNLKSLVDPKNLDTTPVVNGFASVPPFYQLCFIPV
CYP2C19 inh – blockers of cytochrome P450 2C19 activity – biochemical, luminescence, ADME assay, primary screen; P33261; CYP2C19 Supersomes, luciferin-H EGE luminescence, 30 min; inhibition, % at 5 µM; hit rate 21% among 96,000;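 active means CYP2C19 inhibition above a set limit at 5 µM in the primary screen, cut at about 50% in these data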;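 further: plate controls were negative control wells for no effect and 2.5 mM tranylcypromine positive control for full effect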
CYP2C9 act – human CYP2C9 activators, primary screen, biochemical, luminescence; recombinant CYP2C9, luciferin-H conversion; hits give high values; factor 1 = untreated enzyme, 0 = blocked; activation factor at 5 µM; hit rate 1.4% among 96,000; AID 1024, 2008;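 active means activation factor of 2 or more for CYP2C9 at a 5 µM dose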;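 further: 0 = sulfaphenazole-blocked wells and 1 = vehicle-only wells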
* hit, by the source's call; / = no result given.

SMILES | Rev-RRE block | CYP2C19 activ | Cav3 T inh | CYP2C9 inhib | CYP2C19 inh | CYP2C9 act
Cc1cccc(NC(=O)CC(C)(C)C)c1 | 5 | 0.6 | -0.015 | -3 | 42 | 1
CO/N=C(/CNC(=O)c1ccc(F)cc1)c1ccc(Cl)cc1 | 4 | 0.1 | / | 64* | 86* | 0.4
COC(=O)c1cccc(NC2CC(=O)N(c3ccc(OC)c(OC)c3)C2=O)c1 (stereo unspecified) | / | 0.5 | 0.7 | 10 | 53* | 0.9
O=C1c2ccccc2C(=O)N1Cc1nn2c(-c3ccc(Cl)cc3)nnc2s1 | / | 0.7 | -0.11 | -22 | 34 | 1.2
NC(=O)c1oc2ccccc2c1NC(=O)c1ccco1 | / | 1.1 | -0.24 | -266 | -13 | 3.7*
COc1ccccc1NS(=O)(=O)c1ccc(NC(C)=O)cc1 | 6 | 0.1 | 0.049 | -73 | 93* | 1.7
COc1ccc(NC(=O)CC2SC(=Nc3ccccc3)NC2=O)c(OC)c1 (stereo unspecified) | 4 | 1.1 | -0.84 | 37 | -8 | 0.6
COCCCNC(=O)CCn1c(=O)c2ccccc2n(CC(=O)Nc2ccccc2C)c1=O | 4 | 1.1 | / | 41 | -9 | 0.6
O=C(NNc1ccc(C2CCCCC2)cc1)C(O)(c1ccccc1)c1cccs1 (stereo unspecified) | 4 | 0.8 | -1.5 | 28 | 17 | 0.7
Cc1ccc(SCCNC(=O)CN(c2ccc3c(c2)OCO3)S(C)(=O)=O)cc1 | 10 | 0.1 | -2.1 | 92* | 92* | 0.1
O=C(Nc1ccc(C#Cc2ccccc2)cc1)C1CC1 | 5 | 1.1 | 0.042 | -131 | -11 | 2.3*
CN1CCN(c2ncnc3c2sc2nc(N4CCOCC4)c4c(c23)CCC4)CC1 | 9 | / | / | / | / | /
Cc1c(C(=O)O)oc2ccc(S(=O)(=O)N3CCCCC3C(=O)O)cc12 (stereo unspecified) | 7 | 1 | -2.2 | 5 | -1 | 0.9
COc1ccc(Oc2c(C=O)c3ccccc3n2C)cc1 | -1 | 0.3 | -0.45 | -34 | 69* | 1.3
CS(=O)(=O)N1CCN(Cc2ccc(C(F)(F)F)cc2)CC1 | 11 | 0.6 | / | -42 | 42 | 1.4
COC(=O)c1cn(-c2ccc(Cl)cc2)c(=O)c2ccccc12 | 13 | 0.3 | 0.0061 | 74* | 69* | 0.3
COc1ccccc1CC(=O)NCc1ccc2c(c1)OCO2 | 11 | 0.1 | -0.21 | 4 | 90* | 1
CCN(CCCNC(=O)CC1Oc2ccc(C)cc2NC1=O)Cc1ccccc1 (stereo unspecified) | / | 1 | 1.2 | -1 | -4 | 1
Cn1c(CN2CCN(CC#N)CC2)c(C#N)c2ccccc21 | -1 | 0.5 | 1 | -188 | 48 | 2.9*
CCOC(=O)CC(=O)CSc1nc2ccccc2c(=O)n1-c1ccc(C(=O)NCCOC)cc1 | 0 | 0.3 | 2.2 | 78* | 74* | 0.2
CC(=O)Nc1ccc2[nH]c(C)cc(=O)c2c1 | 7 | 1.1 | -0.0095 | -9 | -9 | 1.1
CC1(C)CC(=O)c2sc(N3CCCCC3)nc2C1 | 3 | 0.4 | -0.51 | 26 | 58* | 0.7
O=C(NCc1cc(C(F)(F)F)cc(C(F)(F)F)c1)C12CN(Cc3ccccc3)CC1C(c1cccc([N+](=O)[O-])c1)=NO2 (stereo unspecified) | 13 | 0.7 | -2.1 | 36 | 26 | 0.6
Cc1ccc(OCC(=O)Nc2oc(-c3ccccc3)c(-c3ccccc3)c2C#N)cc1 | 4 | / | -7.5* | / | / | /
Cc1ccc(C(=O)N2CCN(c3cc(=O)[nH]nc3-c3ccccc3)CC2)cc1 | 3 | 1 | 0.018 | -8 | 0 | 1.1
SMILES | Rev-RRE block | CYP2C19 activ | Cav3 T inh | CYP2C9 inhib | CYP2C19 inh | CYP2C9 act
COc1ccc(C(O)P(=O)(O)CCc2ccccc2)cc1 (stereo unspecified) | 5 | 1.2 | 0.22 | -22 | -19 | 1.2
O=C(C/C=N/OCc1ccc(Cl)cc1Cl)c1ccccc1 | 15 | 0.9 | -0.4 | 18 | 10 | 0.8
O=C(CSc1nc2c(sc3ccccc32)c(=O)n1CCO)NCc1ccco1 | 3 | 0.8 | 0.31 | 43 | 23 | 0.6
CCOc1nc(SCCOc2ccccc2)nc(N(C)C)n1 | / | 0.6 | -3 | 10 | 43 | 0.9
CCCCNC(=O)c1onc(CSc2ccc(Cl)cc2)c1C(=O)O | 2 | 0.8 | -1.6 | 86* | 16 | 0.1
Cc1ccc(CNC(=O)C(C)OC(=O)c2cccs2)cc1 (stereo unspecified) | -4 | 0.2 | 1.1 | 68* | 77* | 0.3
O=C1c2ccccc2C(Nc2ccc(F)c(Cl)c2)N1Cc1ccco1 (stereo unspecified) | 13 | 0.3 | -6* | 40 | 66* | 0.6
C=CCN1CCN(C(c2ccccc2)c2nnnn2CCC(C)C)CC1 (stereo unspecified) | -3 | 0.6 | 0.49 | -2 | 43 | 1
Cc1ccc(S(=O)(=O)NCCC(=O)NCCN2CCCCCC2)cc1 | / | 1.2 | 0.065 | -37 | -19 | 1.4
CCCSc1nc(N2CCOCC2)c2c(c1C#N)CCCC2 | 14 | 0.4 | -6.6* | 93* | 59* | 0.1
Cc1ccc(Nc2nc3ccccc3[nH]2)nc1 | 10 | / | -1.1 | / | / | /
CC(c1ccccc1)n1c(-c2ccncc2)n[nH]c1=S (stereo unspecified) | -1 | 0.2 | / | 65* | 78* | 0.3
C=CCNc1oc(Cc2cccc3ccccc23)nc1C#N | 14 | 0 | -3 | 65* | 100* | 0.4
CSc1ccc(C(=S)N2CCN(Cc3ccccc3)CC2)cc1 | 7 | 0.5 | -1.1 | 41 | 52* | 0.6
CN1C(C(=O)NCc2cccc(Br)c2)CC2Cn3c(nc4cc(Cl)c(Cl)cc43)C21 (stereo unspecified) | / | / | -0.7 | / | / | /
O=C1c2ccccc2-c2c1cccc2C(=O)N1CCOCC1 | 5 | / | 0.57 | / | / | /
Cn1c(=O)n(Cc2ccccc2F)c2ccccc21 | -1 | 0.3 | -0.64 | 35 | 70* | 0.6
CCCCNC(=O)CCNS(=O)(=O)c1ccc(Br)cc1 | 2 | 0.8 | -0.11 | -166 | 19 | 2.7*
Cc1ccc(C)c(CN2C(=O)C(C)Oc3ccc(C)cc32)c1 (stereo unspecified) | 15 | 0.6 | -0.6 | 9 | 43 | 0.9
CCC1(C)Cc2ccccc2-c2nc(NCCCO)n(-c3ccccc3)c(=O)c21 (stereo unspecified) | 3 | 0.5 | -1.9 | 25 | 51* | 0.8
Cc1cc(C)cc(C(=O)N2CC(=O)Nc3ccccc32)c1 | 2 | 0.5 | -2.5 | 36 | 53* | 0.6
CCNC(=O)CC1C(=O)N(c2ccc(C)cc2)C(=O)N1Cc1ccccn1 (stereo unspecified) | 5 | 1 | 0.24 | 4 | 4 | 1
